In ChEMBL document CHEMBL4725436, “Gibberellin JRA-003: A Selective Inhibitor of Nuclear Translocation of IKKα” (ACS Med Chem Lett, 2020):
The source made the active and inactive calls. The calls are words filed in the database; no cut-off is given here.

Columns and labels:
HEK-293T [1] = assay: Cytotoxicity against human HEK293T cells assessed as reduction in cell viability measured after 24 hrs by CellTiter-Glo luminescent assay; format: cell-based
Summary of the method: (§1)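 High-throughput viability screen of test agents across a panel of 22 cancerous and noncancerous human cell lines. Viability was read by CellTiter-Glo luminescence.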

[2] = Selectivity index, ratio of IC50 for human HS895SK cells to EC50 for human CA46 cells measured after 24 hrs by CellTiter-Glo luminescent assay; summary of the method: as §1
[3] = Cytotoxicity against human Hs888Lu cells assessed as reduction in cell viability measured after 24 hrs by CellTiter-Glo luminescent assay; format: cell-based; summary of the method: as §1
RCK8 = assay: Cytotoxicity against human RC-K8 cells assessed as reduction in cell viability measured after 24 hrs by CellTiter-Glo luminescent assay; format: functional, cell-based; conditions: RCK8, 24 h; summary of the method: as §1
SUD4 = assay: Cytotoxicity against human SU-DHL-4 cells assessed as reduction in cell viability measured after 24 hrs by CellTiter-Glo luminescent assay; format: functional, cell-based; conditions: SU-DHL-4, 24 h; summary of the method: as §1
[4] = Selectivity index, ratio of IC50 for human Hs578Bst cells to EC50 for human SU-DHL-4 cells measured after 24 hrs by CellTiter-Glo luminescent assay; format: toxicity; conditions: Hs578Bst cells (IC50) versus SU-DHL-4 cells (EC50); summary of the method: as §1
HCC1599 = assay: Cytotoxicity against human HCC1599 cells assessed as reduction in cell viability measured after 24 hrs by CellTiter-Glo luminescent assay; format: functional, cell-based; conditions: HCC1599, 24 h; summary of the method: as §1
[5] = Cytotoxicity against human Hs895SK cells assessed as reduction in cell viability measured after 24 hrs by CellTiter-Glo luminescent assay; format: cell-based; conditions: Hs 895.Sk; summary of the method: as §1
[6] = Selectivity index, ratio of IC50 for human Hs888Lu cells to EC50 for human SU-DHL-4 cells measured after 24 hrs by CellTiter-Glo luminescent assay; format: toxicity; conditions: Hs888Lu cells (IC50) versus SU-DHL-4 cells (EC50); summary of the method: as §1
[7] = Inhibition of IKKalpha/IKKbeta in human HEK293T cells transfected with firefly luciferase gene assessed as inhibition of TNF-alpha-stimulated NF-kappaB signalling preincubated for 1 hr followed by TNF alpha stimulation measured after 3 hrs by luciferase reporter gene assay; format: cell-based; conditions: HEK-293T
Summary of the method: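 Commercial NF-κB-driven luciferase reporter assay in HEK 293T cells stimulated with TNFα. EC50 was derived from the luminescence readout.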

[8] = Selectivity index, ratio of IC50 for human Hs888Lu cells to EC50 for human RC-K8 cells measured after 24 hrs by CellTiter-Glo luminescent assay; format: toxicity; conditions: Hs888Lu cells (IC50) versus RC-K8 cells (EC50); summary of the method: as §1
HEK-293T [9] = assay: Inhibition of IKKalpha/IKKbeta in human HEK293T cells transfected with firefly luciferase gene assessed as inhibition of NF-kappaB signalling at 10 uM by luciferase reporter gene assay; format: cell-based
[10] = Selectivity index, ratio of IC50 for human Hs578Bst cells to EC50 for human RC-K8 cells measured after 24 hrs by CellTiter-Glo luminescent assay; format: toxicity; conditions: Hs578Bst cells (IC50) versus RC-K8 cells (EC50); summary of the method: as §1
[11] = Selectivity index, ratio of IC50 for human HS895SK cells to EC50 for human SU-DHL-4 cells measured after 24 hrs by CellTiter-Glo luminescent assay; summary of the method: as §1
[12] = Selectivity index, ratio of IC50 for human Hs888lu cells to EC50 for human HS578T cells measured after 24 hrs by CellTiter-Glo luminescent assay; summary of the method: as §1
[13] = target: T1, Inhibitor of nuclear factor kappa-B kinase subunit alpha (Homo sapiens) (UniProt O15111); assay: Inhibition of JRA-031 binding to IKKalpha in TNF-alpha-stimulated human HEK293T cells at 1 uM pretreated with compound for 1 hr followed by labeling with JRA-031 for 1 hr followed by stimulation with TNF-alpha for 1 hr by pull down based mass spectrometry; format: cell-based; conditions: HEK-293T
T1 sequence (whole entry): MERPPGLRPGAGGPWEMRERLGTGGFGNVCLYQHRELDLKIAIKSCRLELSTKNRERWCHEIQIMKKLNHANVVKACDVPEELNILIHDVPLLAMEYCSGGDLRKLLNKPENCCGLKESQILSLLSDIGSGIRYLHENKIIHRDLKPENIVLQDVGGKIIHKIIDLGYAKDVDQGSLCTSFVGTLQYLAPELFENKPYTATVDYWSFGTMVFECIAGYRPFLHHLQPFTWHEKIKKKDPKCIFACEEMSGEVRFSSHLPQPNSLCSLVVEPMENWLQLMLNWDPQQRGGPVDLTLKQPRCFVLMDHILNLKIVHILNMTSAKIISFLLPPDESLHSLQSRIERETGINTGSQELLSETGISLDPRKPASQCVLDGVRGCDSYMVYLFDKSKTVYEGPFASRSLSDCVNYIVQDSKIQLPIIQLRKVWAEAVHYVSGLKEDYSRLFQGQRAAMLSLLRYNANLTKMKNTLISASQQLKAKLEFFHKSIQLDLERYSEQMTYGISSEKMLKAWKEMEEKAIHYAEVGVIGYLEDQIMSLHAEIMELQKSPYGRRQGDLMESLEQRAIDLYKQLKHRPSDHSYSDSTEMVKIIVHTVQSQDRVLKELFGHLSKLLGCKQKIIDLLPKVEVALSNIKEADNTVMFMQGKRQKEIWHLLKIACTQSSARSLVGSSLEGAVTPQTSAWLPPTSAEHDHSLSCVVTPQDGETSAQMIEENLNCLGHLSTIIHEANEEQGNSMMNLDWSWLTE

Q: Which IC50 (HEK-293T [1]) does the source give for C=C1C[C@]23C[C@@]1(O)CC[C@H]2[C@@]12C=CC(=O)[C@@](C)(C(=O)O1)[C@H]2[C@@H]3C(=O)OC here?
A: > 10000 nM

Q: And the “Ratio IC50/EC50” value [2]?
A: 500

Q: What about the IC50 [3] of the same compound?
A: > 10000 nM

Q: And the EC50 (RCK8)?
A: < 40 nM

Q: What about the EC50 (SUD4) of the same compound?
A: < 40 nM

Q: What about the selectivity ratio at 24 h [4] of the same compound?
A: 500

Q: And the EC50 (HCC1599)?
A: 150 nM

Q: What about the IC50 [5] of the same compound?
A: > 10000 nM

Q: What about the selectivity ratio at 24 h [6] of the same compound?
A: 500

Q: What about the EC50 [7] of the same compound?
A: 2600 nM

Q: What about the selectivity ratio at 24 h [8] of the same compound?
A: 500

Q: And the inhibition (HEK-293T [9])?
A: 100%

Q: And the selectivity ratio at 24 h [10]?
A: 500

Q: And the “Ratio IC50/EC50” value [11]?
A: 500

Q: What about the Ratio IC50/EC50 [12] of the same compound?
A: > 500

Q: And the inhibition [13]?
A: Active
